Measured values taken from paper PMC11247637 (ACS Medicinal Chemistry Letters, 2024).

Tests used:
[1] = molecular target: T1, MUS81-EME1 heterodimer (MUS81 residues 246-551; EME1 residues 246-570) (Homo sapiens, UniProt Q96NY9); assay: Surface plasmon resonance; assay type: binding; conditions: SPR affinity; for increase in affinity: compared with 5
T1 sequence (Q96NY9 246-551): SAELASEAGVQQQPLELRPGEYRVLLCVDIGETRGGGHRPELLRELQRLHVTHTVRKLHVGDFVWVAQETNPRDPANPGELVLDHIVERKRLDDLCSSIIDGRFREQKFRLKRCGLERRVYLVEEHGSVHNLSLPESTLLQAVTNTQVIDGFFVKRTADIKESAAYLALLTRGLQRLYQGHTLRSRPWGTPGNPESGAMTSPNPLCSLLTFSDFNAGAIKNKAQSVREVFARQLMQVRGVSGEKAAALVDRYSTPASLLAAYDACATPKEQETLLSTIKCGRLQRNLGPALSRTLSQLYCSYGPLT
T1 sequence (Q96AY2 246-570 partner limits assumed): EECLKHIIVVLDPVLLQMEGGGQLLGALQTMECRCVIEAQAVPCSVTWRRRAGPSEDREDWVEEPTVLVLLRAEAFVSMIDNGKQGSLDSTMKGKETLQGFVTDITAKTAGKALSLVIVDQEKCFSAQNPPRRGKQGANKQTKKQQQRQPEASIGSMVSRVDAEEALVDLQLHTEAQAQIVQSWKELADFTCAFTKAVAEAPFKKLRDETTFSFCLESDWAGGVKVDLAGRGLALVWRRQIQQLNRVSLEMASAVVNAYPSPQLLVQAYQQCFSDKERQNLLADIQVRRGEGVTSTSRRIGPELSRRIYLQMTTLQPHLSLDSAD
Procedure, shortened: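 Kd values for binding to MUS81-EME1 were measured by SPR. Affinities are the geometric mean with geometric standard deviation of at least three determinations.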

Full length MUS81-EME1 = molecular target: T2, Full length MUS81-EME1 (Homo sapiens, UniProt Q96NY9); assay: MUS81-EME1 biochemical enzyme-inhibition assay; conditions: for improvement in biochemical activity (IC50): compared with pyrimidinone 15; for improvement in biochemical activity: compared to 18
T2 sequence (Q96NY9 1-551): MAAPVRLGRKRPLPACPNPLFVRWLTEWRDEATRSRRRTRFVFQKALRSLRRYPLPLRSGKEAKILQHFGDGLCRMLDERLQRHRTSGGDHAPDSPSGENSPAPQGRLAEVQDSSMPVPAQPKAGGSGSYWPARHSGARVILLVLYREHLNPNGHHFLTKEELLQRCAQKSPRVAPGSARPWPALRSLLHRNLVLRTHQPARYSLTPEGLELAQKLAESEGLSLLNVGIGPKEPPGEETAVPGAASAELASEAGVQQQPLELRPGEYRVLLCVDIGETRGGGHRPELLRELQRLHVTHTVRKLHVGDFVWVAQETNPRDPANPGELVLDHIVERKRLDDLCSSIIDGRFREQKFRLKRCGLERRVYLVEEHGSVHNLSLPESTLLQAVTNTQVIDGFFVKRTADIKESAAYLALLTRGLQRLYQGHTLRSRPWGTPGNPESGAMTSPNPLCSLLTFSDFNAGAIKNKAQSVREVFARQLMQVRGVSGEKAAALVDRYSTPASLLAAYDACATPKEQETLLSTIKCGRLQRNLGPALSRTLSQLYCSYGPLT
T2 sequence (Q96AY2 1-570 partner): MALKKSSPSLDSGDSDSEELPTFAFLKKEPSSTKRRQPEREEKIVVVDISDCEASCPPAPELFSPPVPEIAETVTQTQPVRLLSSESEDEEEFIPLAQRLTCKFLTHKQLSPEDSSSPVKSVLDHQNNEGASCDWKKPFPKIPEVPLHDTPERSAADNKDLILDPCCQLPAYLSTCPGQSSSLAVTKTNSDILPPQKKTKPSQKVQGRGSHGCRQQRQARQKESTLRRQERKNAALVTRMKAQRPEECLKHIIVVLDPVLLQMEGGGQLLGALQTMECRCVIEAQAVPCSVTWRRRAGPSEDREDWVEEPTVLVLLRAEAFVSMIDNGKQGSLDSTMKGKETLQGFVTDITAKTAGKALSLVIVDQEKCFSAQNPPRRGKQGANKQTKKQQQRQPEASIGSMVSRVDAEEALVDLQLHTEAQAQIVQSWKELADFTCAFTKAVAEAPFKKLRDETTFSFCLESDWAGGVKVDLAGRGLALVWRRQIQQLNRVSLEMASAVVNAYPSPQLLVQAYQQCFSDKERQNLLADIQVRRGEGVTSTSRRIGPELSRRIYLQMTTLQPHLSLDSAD
Procedure, shortened: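 LE was calculated as 1.37 × pIC50/HAC and LLE as pIC50 − LogD. LogD was measured by shake-flask partition between octanol and water at pH 7.4. IC50 values are the geometric mean ± SEM of at least three determinations.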

[2] = Metabolic stability in rat hepatocytes; assay type: in vitro ADME
Procedure, shortened: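 Intrinsic clearance was measured in rat hepatocyte incubations and expressed as μL/min/1 × 10^6 cells.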

[3] = molecular target: safety panel of 22 common off-targets, comprising enzymes, receptors and ion channels (e.g., COX2, PDEs, INSR, GABA, NMDA, CaV-L); assay: Eurofins SafetyScreen panel of 22 common off-targets; assay type: biochemical; conditions: read-out: IC50 against safety panel off-targets

## O=C(O)c1nc(-c2ccccc2)nc(O)c1O [Compound 5]
[1]; compared with methyl ester 1
  increase in potency: ~20 fold

## Cc1nc(C(=O)O)c(O)c(=O)[nH]1 [Compound 6]
[1]; compared with acid 5
  drop in potency: ~20 fold

## O=C(O)c1nc(-c2ccc(Cl)cc2)nc(O)c1O [Compound 10]
[1]
  increase in affinity: ~2 fold

## O=C(O)c1nc(-c2ccc(Br)cc2)nc(O)c1O [Compound 11]
[1]
  increase in affinity: ~2 fold

## O=C(O)c1nc(-c2ccc3ccccc3c2)[nH]c(=O)c1O [Compound 12]
[1]
  increase in affinity: ~2 fold

## O=C(O)c1nc(-c2ccc(N3CCNCC3)cc2)[nH]c(=O)c1O [Compound 17]
Full length MUS81-EME1
  improvement in biochemical activity (IC50): ~2 fold

## O=C(O)c1cn(-c2ccc(-c3ccccc3)cc2)cc(O)c1=O [Compound 18]
Full length MUS81-EME1
  improvement in biochemical activity (IC50): approximately 3 fold

## O=C(O)c1cn(-c2ccc(-c3ccc(C(=O)N4CCNCC4)cc3)cc2)cc(O)c1=O [Compound 23]
Full length MUS81-EME1
  improvement in biochemical activity: approximately 2 fold
[2]
  rHep Clint: 11 μL/min/1 × 10^6 cells

## N#Cc1cc(-c2ccc(C(=O)N3CCNCC3)cc2)ccc1-n1cc(O)c(=O)c(C(=O)O)c1 [Compound 24]
Full length MUS81-EME1
  improvement in biochemical activity: approximately 2 fold
[2]
  rHep Clint: 10 μL/min/1 × 10^6 cells
[3]
  IC50: > 100 µM
